Results taken from ChEMBL document CHEMBL1145035, “Design of selective peptidomimetic agonists for the human orphan receptor BRS-3” (J Med Chem, 2003).
Active and inactive are the calls of the source. The calls are words filed in the database; no cut-off is given here. Square brackets hold non-standard residues; d marks the D form. Peptide text beside a SMILES is read from it. * marks the point of attachment. NHPhenethyl = c1ccc(CCN*)cc1; Nle = CCCC[C@H](N)C(=O)O; PhAc = O=C(Cc1ccccc1)*; βAla = NCCC(=O)O

What was measured:
[1] = biological target: T1, Gastrin-releasing peptide receptor (Homo sapiens, UniProt P30550); test: Effective concentration required against gastrin releasing peptide receptor (GRP-R) in CHO cells by using FLIPR assay; assay type: functional, cell-based
Target sequence in this assay (P30550 whole entry): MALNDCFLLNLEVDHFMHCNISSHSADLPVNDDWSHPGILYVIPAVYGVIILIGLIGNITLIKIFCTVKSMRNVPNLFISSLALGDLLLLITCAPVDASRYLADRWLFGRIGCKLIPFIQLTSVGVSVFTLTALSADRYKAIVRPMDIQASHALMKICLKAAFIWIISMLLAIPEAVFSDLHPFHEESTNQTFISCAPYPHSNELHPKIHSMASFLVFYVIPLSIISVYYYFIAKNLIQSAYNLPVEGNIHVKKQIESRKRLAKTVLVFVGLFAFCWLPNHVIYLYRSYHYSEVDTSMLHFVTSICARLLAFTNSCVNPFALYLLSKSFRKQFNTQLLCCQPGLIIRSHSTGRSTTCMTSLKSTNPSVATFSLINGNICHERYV

[2] = biological target: T2, Bombesin receptor subtype-3 (Homo sapiens, UniProt P32247); test: Effective concentration required against human bombesin receptor 3 (BRS-3) in CHO cells by using FLIPR assay.; assay type: functional, cell-based
T2 sequence (P32247 whole entry): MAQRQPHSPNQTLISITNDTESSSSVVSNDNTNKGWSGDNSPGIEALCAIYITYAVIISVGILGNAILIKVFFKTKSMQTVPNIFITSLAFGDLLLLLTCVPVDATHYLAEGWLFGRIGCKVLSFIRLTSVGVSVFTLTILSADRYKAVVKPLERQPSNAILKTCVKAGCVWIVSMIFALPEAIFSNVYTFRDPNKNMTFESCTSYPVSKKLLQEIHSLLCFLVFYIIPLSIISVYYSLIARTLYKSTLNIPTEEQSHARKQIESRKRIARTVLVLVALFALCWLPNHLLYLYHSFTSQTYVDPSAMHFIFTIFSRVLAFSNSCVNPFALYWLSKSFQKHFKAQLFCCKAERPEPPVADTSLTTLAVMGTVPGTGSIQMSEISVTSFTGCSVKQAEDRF

Neuromedin-B receptor [3] = biological target: T3, Neuromedin-B receptor (Homo sapiens, UniProt P28336); test: (§1) Effective concentration required against nueromedin B receptor (NMB-R) in CHO cells by using FLIPR assay; assay type: functional, cell-based
Procedure, shortened: (§2)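 Intracellular Ca2+ mobilization was read by FLIPR in CHO cells transfected with the human receptor. NMB was the reference for NMB-R and GRP for GRP-R. EC50 values (±SEM) come from independent concentration–response curves, 4 to 30 per compound depending on the series.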
Target sequence in this assay (P28336 whole entry): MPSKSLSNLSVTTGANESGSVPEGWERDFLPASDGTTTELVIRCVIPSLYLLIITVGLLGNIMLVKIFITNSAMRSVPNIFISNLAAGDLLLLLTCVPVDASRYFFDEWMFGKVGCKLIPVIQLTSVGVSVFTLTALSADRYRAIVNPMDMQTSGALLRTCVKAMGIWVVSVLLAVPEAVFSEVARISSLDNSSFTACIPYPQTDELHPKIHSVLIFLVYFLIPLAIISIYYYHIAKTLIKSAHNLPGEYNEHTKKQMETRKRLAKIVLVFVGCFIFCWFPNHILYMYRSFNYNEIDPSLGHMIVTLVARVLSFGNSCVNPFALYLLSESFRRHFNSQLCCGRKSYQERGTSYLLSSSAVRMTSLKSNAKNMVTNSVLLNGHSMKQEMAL

Neuromedin-B receptor [4] = biological target: T3, Neuromedin-B receptor; test: Effective concentration required against nueromedin B receptor (NMB-R) in CHO cells by using FLIPR assay.; assay type: functional, cell-based; procedure, shortened: as §2
Target sequence in this assay (P28336 whole entry, looked up): as the sequence (P28336 whole entry) above

[5] = Emax
[6] = biological target: T1, Gastrin-releasing peptide receptor; test: Effective concentration required against gastrin releasing peptide receptor (GRP-R) in CHO cells by using FLIPR assay.; assay type: functional, cell-based; procedure, shortened: as §2
Target sequence in this assay (P30550 whole entry, looked up): as the sequence (P30550 whole entry) above

Neuromedin-B receptor [7] = biological target: T3, Neuromedin-B receptor; test: as §1; assay type: functional, cell-based; remark: listed apart in the source
Target sequence in this assay (P28336 whole entry): as the sequence (P28336 whole entry) above

| Structure (SMILES) | EC50 [1] [nM] | EC50 [2] [nM] | EC50 (Neuromedin-B receptor [3]) [nM] | NA (Neuromedin-B receptor [4]) | Emax [5] | NA [6] | EC50 (Neuromedin-B receptor [7]) [nM] |
| --- | --- | --- | --- | --- | --- | --- | --- |
| CSCC[C@H](NC(=O)[C@H](Cc1ccccc1)NC(=O)[C@H](Cc1cnc[nH]1)NC(=O)CNC(=O)[C@@H](NC(=O)[C@H](C)NC(=O)[C@H](Cc1c[nH]c2ccccc12)NC(=O)[C@H](CC(C)C)NC(=O)[C@H](CC(N)=O)NC(=O)CN)[C@@H](C)O)C(N)=O | 41 | 4500 | 120 |  |  |  |  |
| C[C@H](NC(=O)Cc1cc2ccccc2[nH]1)C(=O)N[C@@H](Cc1c[nH]c2ccccc12)C(=O)NCCc1ccccc1 |  | 79 |  | inactive | 69 | inactive |  |
| NC(=O)CC[C@H](NC(=O)[C@H](N)Cc1ccccc1)C(=O)N[C@@H](Cc1c[nH]c2ccccc12)C(=O)NCCc1ccccc1 |  | 710 |  | inactive |  | inactive |  |
| C[C@H](NC(=O)Cc1cccnc1)C(=O)N[C@@H](Cc1c[nH]c2ccccc12)C(=O)NCCc1ccccc1 |  |  |  | inactive | 74 | inactive |  |
| O=C(CN1CCC(Cc2ccccc2)CC1)NC(Cc1c[nH]c2ccccc12)C(=O)NCCc1ccccc1 (centres undefined) |  | 30 |  | inactive | 84 | inactive |  |
| NC(=O)CC[C@H](NC(=O)CCc1ccc(Cl)cc1)C(=O)N[C@@H](Cc1c[nH]c2ccccc12)C(=O)NCCc1ccccc1 |  | 230 |  | inactive | 68 | inactive |  |
| C[C@H](NC(=O)Cc1ccccc1)C(=O)N[C@@H](Cc1c[nH]c2ccccc12)C(=O)NCCc1ccccc1 (PhAc-Ala-Trp-NHPhenethyl) |  | 2.1 |  | inactive | 71 | inactive |  |
| O=C(N/N=C/c1ccc(Cl)cc1)NC(Cc1c[nH]c2ccccc12)C(=O)NCCc1ccccc1 (centres undefined) |  | 2700 |  | inactive | 78 | inactive |  |
| NC(=O)CC[C@H](NC(=O)Cc1cc2ccccc2[nH]1)C(=O)N[C@@H](Cc1c[nH]c2ccccc12)C(=O)NCCc1ccccc1 |  |  |  | inactive | 82 | inactive |  |
| NC(=O)CC[C@H](NC(=O)Cc1ccccc1)C(=O)N[C@@H](Cc1c[nH]c2ccccc12)C(=O)NCCc1ccccc1 (PhAc-Gln-Trp-NHPhenethyl) | 19100 | 1200 | 15000 |  | 38 |  |  |
| O=C(N/N=C/c1ccc(-c2cccs2)cc1)NC(Cc1c[nH]c2ccccc12)C(=O)NCCc1ccccc1 (centres undefined) |  | 7900 |  | inactive | 58 | inactive |  |
| C[C@H](NC(=O)CC1NCCc2ccccc21)C(=O)N[C@@H](Cc1c[nH]c2ccccc12)C(=O)NCCc1ccccc1 (some centres undefined) |  | 310 |  | inactive | 69 | inactive |  |
| O=C(Cc1cc2ccccc2[nH]1)NNC(=O)NC(Cc1c[nH]c2ccccc12)C(=O)NCCc1ccccc1 (centres undefined) |  |  |  | inactive | 84 | inactive |  |
| O=C(CN1CCN(Cc2ccccc2)CC1)NC(Cc1c[nH]c2ccccc12)C(=O)NCCc1ccccc1 (centres undefined) |  | 70 |  | inactive | 90 | inactive |  |
| O=C(NNCc1ccco1)NC(Cc1c[nH]c2ccccc12)C(=O)NCCc1ccccc1 (centres undefined) |  | 24 |  | inactive | 96 | inactive |  |
| O=C(Cc1ccc(Cl)cc1)NNC(=O)NC(Cc1c[nH]c2ccccc12)C(=O)NCCc1ccccc1 (centres undefined) |  |  |  | inactive | 89 | inactive |  |
| O=C(Cc1ccccc1)NNC(=O)NC(Cc1c[nH]c2ccccc12)C(=O)NCCc1ccccc1 (centres undefined) |  |  |  | inactive | 86 | inactive |  |
| NC(=O)CC[C@H](NC(=O)Cc1ccc(Cl)cc1)C(=O)N[C@@H](Cc1c[nH]c2ccccc12)C(=O)NCCc1ccccc1 | 12200 | 1400 | 18500 |  | 62 |  |  |

| Structure (SMILES) | EC50 [1] [nM] | EC50 [2] [nM] | EC50 (Neuromedin-B receptor [3]) [nM] | NA (Neuromedin-B receptor [4]) | Emax [5] | NA [6] | EC50 (Neuromedin-B receptor [7]) [nM] |
| --- | --- | --- | --- | --- | --- | --- | --- |
| C[C@H](NCCc1ccccc1)C(=O)N[C@@H](Cc1c[nH]c2ccccc12)C(=O)NCCc1ccccc1 |  |  |  | inactive | 82 | inactive |  |
| O=C(CNCc1cccnc1)NC(Cc1c[nH]c2ccccc12)C(=O)NCCc1ccccc1 (centres undefined) |  |  |  | inactive | 82 | inactive |  |
| C[C@H](NC(=O)Cc1ccc2c(c1)OCO2)C(=O)N[C@@H](Cc1c[nH]c2ccccc12)C(=O)NCCc1ccccc1 |  | 7.8 |  | inactive | 75 | inactive |  |
| C[C@H](NCc1ccccc1)C(=O)N[C@@H](Cc1c[nH]c2ccccc12)C(=O)NCCc1ccccc1 |  | 46 |  | inactive | 86 | inactive |  |
| C[C@H](NCc1ccc(Cl)cc1)C(=O)N[C@@H](Cc1c[nH]c2ccccc12)C(=O)NCCc1ccccc1 |  | 4 |  | inactive | 83 | inactive |  |
| O=C(CNCc1ccccc1)NC(Cc1c[nH]c2ccccc12)C(=O)NCCc1ccccc1 (centres undefined) |  |  |  | inactive | 87 | inactive |  |
| CSCC[C@H](NC(=O)[C@H](CC(C)C)NC(=O)[C@H](Cc1c[nH]cn1)NC(=O)CNC(=O)[C@@H](NC(=O)[C@H](C)NC(=O)[C@H](Cc1c[nH]c2ccccc12)NC(=O)[C@H](Cc1c[nH]cn1)NC(=O)[C@H](CC(N)=O)NC(=O)CNC(=O)[C@H](CCCN=C(N)N)NC(=O)[C@@H]1CCCN1C(=O)[C@H](Cc1ccc(O)cc1)NC(=O)[C@H](CCSC)NC(=O)[C@H](CCCCN)NC(=O)[C@@H](NC(=O)[C@H](CC(C)C)NC(=O)[C@@H](NC(=O)[C@@H](NC(=O)CNC(=O)CNC(=O)CNC(=O)[C@H](C)NC(=O)[C@@H]1CCCN1C(=O)[C@H](CC(C)C)NC(=O)[C@@H]1CCCN1C(=O)[C@@H](N)C(C)C)[C@@H](C)O)C(C)C)[C@@H](C)O)C(C)C)C(N)=O | 34 | 6400 | 3200 |  |  |  |  |
| O=C(Cc1cccnc1)NNC(=O)NC(Cc1c[nH]c2ccccc12)C(=O)NCCc1ccccc1 (centres undefined) |  | 1.4 |  | inactive | 102 | inactive |  |
| O=C(NNCc1ccccc1)NC(Cc1c[nH]c2ccccc12)C(=O)NCCc1ccccc1 (centres undefined) |  | 15 |  | inactive | 81 | inactive |  |
| O=C(CC1NCCc2ccccc21)NNC(=O)NC(Cc1c[nH]c2ccccc12)C(=O)NCCc1ccccc1 (centres undefined) |  | 9.3 |  | inactive | 95 | inactive |  |
| O=C(N/N=C/c1ccco1)NC(Cc1c[nH]c2ccccc12)C(=O)NCCc1ccccc1 (centres undefined) |  | 1.5 |  | inactive | 94 | inactive |  |
| C[C@H](NC(=O)Cc1ccc(Cl)cc1)C(=O)N[C@@H](Cc1c[nH]c2ccccc12)C(=O)NCCc1ccccc1 |  | 140 |  | inactive | 75 | inactive |  |
| CCCC[C@H](NC(=O)[C@H](Cc1ccccc1)NC(=O)[C@H](Cc1cnc[nH]1)NC(=O)CCNC(=O)[C@@H](NC(=O)[C@H](C)NC(=O)[C@H](Cc1c[nH]c2ccccc12)NC(=O)[C@H](CCC(N)=O)NC(=O)[C@H](N)Cc1ccc(O)cc1)C(C)C)C(N)=O (H-[dY]QWAV[βAla]HF[Nle]-NH2) |  | 151 |  |  |  |  | 310 |
| O=C(CNCCc1ccccc1)NC(Cc1c[nH]c2ccccc12)C(=O)NCCc1ccccc1 (centres undefined) |  |  |  | inactive | 92 | inactive |  |
| O=C(NNCc1ccc(Cl)cc1)NC(Cc1c[nH]c2ccccc12)C(=O)NCCc1ccccc1 (centres undefined) |  | 6 |  | inactive | 83 | inactive |  |
| O=C(CNCc1ccc(Cl)cc1)NC(Cc1c[nH]c2ccccc12)C(=O)NCCc1ccccc1 (centres undefined) |  |  |  | inactive | 81 | inactive |  |
| O=C(CC1NCCc2ccccc21)NNC(=O)N[C@H](Cc1c[nH]c2ccccc12)C(=O)NCCc1ccccc1 (some centres undefined) |  | 19 |  | inactive | 91 | inactive |  |
| C[C@H](NC(=O)CCc1ccc(Cl)cc1)C(=O)N[C@@H](Cc1c[nH]c2ccccc12)C(=O)NCCc1ccccc1 |  | 6400 |  | inactive | 30 | inactive |  |
